Laboratory results reported in PubChem BioAssay AID624467 (The Scripps Research Institute Molecular Screening Center, 2012).
In all, about 360,000 compounds went through this assay and about 3,600 (1%) were called active.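 Rule for the calls: active = activation above the mean activation of all test compounds in the run plus 3 SD (cut at about 38% in these data); inactive = the rest.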 The list comes from a sample in which actives are over-represented; it also holds similar structures and randomly drawn compounds.

The compounds below were run against Trace amine-associated receptor 1 (Homo sapiens) (UniProt Q96RJ0) (assay: human TAAR1 agonists, primary screen, Fluo-8 calcium fluorescence, CHO RD-HGA16 cells (AID 624467)). Conditions: CHO RD-HGA16 TAAR1, Fluo-8 calcium fluorescence; at 3 µM; stronger effect = higher value; vehicle wells 0%, saturating PEA agonist 100%.
Chain of Trace amine-associated receptor 1 (Homo sapiens) (Q96RJ0 whole entry, looked up): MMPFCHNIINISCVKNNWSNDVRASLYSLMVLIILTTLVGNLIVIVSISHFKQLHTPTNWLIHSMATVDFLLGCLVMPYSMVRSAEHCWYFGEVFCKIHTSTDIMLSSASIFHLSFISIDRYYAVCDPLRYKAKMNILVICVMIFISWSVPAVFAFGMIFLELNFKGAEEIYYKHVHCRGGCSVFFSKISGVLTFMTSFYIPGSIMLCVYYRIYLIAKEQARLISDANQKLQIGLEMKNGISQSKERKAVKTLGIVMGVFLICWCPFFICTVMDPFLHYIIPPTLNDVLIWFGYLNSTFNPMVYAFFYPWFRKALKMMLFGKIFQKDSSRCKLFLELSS
Outline: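 test system = CHO RD-HGA16 cells carrying human TAAR1 plus Gα16 | schedule = 17-24 h seeding, 75 min 37 °C dye, 30 min RT | compound dosing = 3 µM single concentration | control set = DMSO and PEA EC100 | replicates = n 1 | signal = Fluo-8 fluorescence, 5 s baseline then 140 s kinetic read | measure = percent activation vs PEA EC100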

Compound | activation
O=C(COC(=O)Cc1c[nH]c2ccccc12)NCCc1ccccc1 | 8.93% (inactive)
Nc1c(NCCc2ccccc2)c2ccccc2oc1=O | 88.1% (active)
C[C@H](O)[C@@H]1CN2CCc3ccc(-c4ccc5c(c4)OCO5)cc3[C@@H]2C[C@@H]1N(C)C(=O)C1CCCCC1 | -1.03% (inactive)
CCCC1CCC(=NNC(=S)NCCc2ccccc2)CC1 (centres undefined) | 54.9% (active)
O=C(Nc1nnc(COc2ccccc2)s1)Nc1ccccc1F | -0.19% (inactive)
Cc1ccc(S(=O)(=O)N(CC(=O)N2CCc3ccccc3C2)c2cccc(Cl)c2)cc1 | 49.8% (active)
CC(NC(=O)CC1SC(N)=NC1=O)c1ccccc1 (centres undefined) | 4.22% (inactive)
CCN(CC)CCN(C(=O)c1ccc(N2C(=O)CCC2=O)cc1)c1nc2cc3c(cc2s1)OCO3 | 2.36% (inactive)
Cc1cc(CN(C)C(=O)c2cc(COc3ccc(C)c(C)c3)on2)n[nH]1 | 2.87% (inactive)
O=C(NC1CC1)C1=C[C@H](c2c[nH]c3ccccc23)C[C@H](OCc2ccc(CO)cc2)O1 | 5.4% (inactive)
COCCCNC(=S)NC(=O)c1ccc([N+](=O)[O-])cc1 | 0.22% (inactive)
CCCN1C(=O)c2[nH]nc(-c3ccccc3)c2C1c1ccccc1 (centres undefined) | 2.41% (inactive)
CCC(C(=O)OCC(=O)Nc1c(Cl)cc(Cl)cc1Cl)c1ccccc1 (centres undefined) | 8.86% (inactive)
CC(=O)C(CC(=O)N1CCCC1)C(=O)Nc1ccc(Cl)cc1 (centres undefined) | 7.47% (inactive)
Cn1nnc(NC(=S)NC(=O)c2ccccc2)n1 | 0.43% (inactive)
COCCCNC(=O)C[C@H]1C[C@@]2(C(=O)OC)C(=C[C@H](C(C)(C)C)O[C@@H]2C)N(Cc2ccc3c(c2)OCO3)C1=O | 0.46% (inactive)
NC(CSC(c1ccccc1)(c1ccccc1)c1ccc(-c2ccccc2)cc1)C(=O)O (centres undefined) | 3.19% (inactive)
CC[C@H](C)[C@H]1CNC(=O)C(=O)N1CC1CCN(CCc2ccc(OC)c(OC)c2)CC1 | -0.17% (inactive)
O=C1CC(Sc2ncn[nH]2)C(=O)N1c1ccccc1 (centres undefined) | 4.92% (inactive)
CC(=O)N1C[C@@H](CO)[C@@H](N(C)C(=O)C(C)(C)C)C[C@H]1c1ccccc1Br | 3.7% (inactive)
NS(=O)(=O)c1ccc(CCNC(=O)NC2CCCCC2)cc1 | 1.51% (inactive)
COc1ccc(-n2c(-c3ccc(Cl)cc3)n[nH]c2=S)c(OC)c1 | 1% (inactive)
CCCCCOc1ccc(CSC2=NCCN2)cc1[N+](=O)[O-] | 40.3% (active)
CC(=O)c1c(C)[nH]c(C(=O)OCC(=O)Nc2c(C)cccc2C)c1C | 18.7% (inactive)
Cc1nc2ccccc2c(C)c1C(=O)c1ccc(F)cc1 | 12.1% (inactive)
O=C1Nc2ccccc2C1=NN=Cc1ccco1 | 0.51% (inactive)
CC(C)OC(=O)Cn1nc(C(F)(F)F)c2c1CCCC2 | 3.22% (inactive)

Compound | activation
Cc1cc(O)ccc1-c1cc(C(=O)NCc2cc(C(F)(F)F)cc(C(F)(F)F)c2)[nH]n1 | 39.9% (active)
Cc1ccccc1CN1C(=O)c2ccccc2Sc2ccc(C(=O)NCCCN3CCOCC3)cc21 | 40.1% (active)
CCn1nnc(NC(=O)c2cc(Cl)c(OC)c(Cl)c2)n1 | 5.93% (inactive)
C=CCNC(=O)COC(=O)c1ccccc1C(=O)N(C)C1CCCCC1 | 5.08% (inactive)
COc1ccc(OC)c(NC(=S)N2CCc3ccccc3C2)c1 | 69.4% (active)
CC1CCCN(c2cccc3c2S(=O)(=O)N(Cc2ccc(F)cc2)[C@@H](C)[C@H](c2ccccc2)O3)C1 (some centres undefined) | 0.84% (inactive)
CCOC(=O)c1csc(NC(=O)Nc2cccc(OC)c2)n1 | 14.4% (inactive)
CCN(CCN(C)C)C(=O)c1ccc2nc(C)c(N(C)C(=O)CCc3ccccc3)n2c1 | 1.46% (inactive)
CSc1ccc(Oc2cccc3c2S(=O)(=O)N([C@H](C)c2ccccc2)C[C@@H](COCc2ccccc2)O3)cc1C | -0.58% (inactive)
COC(=O)[C@]12C[C@H](CC(=O)N3CCN(C(=O)C4CC4)CC3)C(=O)N(Cc3ccc4c(c3)OCO4)C1=C[C@H](C(C)(C)C)O[C@@H]2C | 1.35% (inactive)
COc1ccc(C(=O)NC(=S)NNC(=O)CCc2ccccc2)cc1 | 108% (active)
CCN(CC(=O)Nc1c(F)cccc1F)C(=O)c1ccc(S(=O)(=O)N2CCCCC2)cc1 | 8.1% (inactive)
O=[N+]([O-])c1ccc2[nH]c3c(c2c1)CCCC3O (centres undefined) | 2.87% (inactive)
O=C(Nc1cccc(-c2cccc(Cl)c2)c1)C1CCN(C2CCC2)CC1 | 45.3% (active)
Cc1cccnc1CCNC(=O)C1CCC(=O)N(Cc2cccc(F)c2)C1 (centres undefined) | 0.59% (inactive)
CCOC(=O)Cc1csc(NC(=O)Nc2ccccc2)n1 | 51.5% (active)
CC(=O)c1cccc(NC(=O)N2CCCC2C(=O)NCCc2ccccc2)c1 (centres undefined) | 4.48% (inactive)
CN(C)CCCNC(=S)N1CCN(c2nc(-c3ccccc3)cs2)CC1 | 3.41% (inactive)
COc1cccc(CNC(=O)[C@H]2CCCN2C(=O)[C@H]2CCCN2C(=O)c2ccc(F)cc2)c1 | -0.3% (inactive)
COc1ccc(CNC(=O)c2ccc(-c3cccnc3)c3ccoc23)cc1OC | 19.1% (inactive)
COC(=O)C(C(=O)OC)c1ccccc1NS(=O)(=O)c1cccc2ccccc12 | -0.61% (inactive)
CCN(c1ccccc1)S(=O)(=O)c1cccc(C(=O)NCc2ccccc2CN2CCOCC2)c1 | 5.65% (inactive)
COCCCn1c(Cc2csc(Nc3cccc(Cl)c3)n2)nnc1SCC(=O)OC1CCCCC1 | 52.8% (active)
Nc1c(C(=O)Nc2ccc3c(c2)OCCO3)nnn1Cc1ccccc1 | 0.57% (inactive)
CCCn1nc2cc(C(=O)NCc3ccccc3)ccc2c1OCC | 3.65% (inactive)
CCC(CC)NC(=O)CSc1nnc(-c2c[nH]c3ccccc23)o1 | 3.45% (inactive)
CC(C)[C@H]1COCCS(=O)(=O)N1Cc1ccccc1-c1cccc2c1sc1ccccc12 | 1.46% (inactive)
